# Assay outcomes deposited in PubChem by several laboratories.
# Sampled rows, rich in hits. Any-hit rate of the full collection: about 1.9%.
# ADAM17 inh: inhibits human ADAM17; inhibition, % at 6.95 µM; AID 720648; 370,000 tested, 0.83% active; recombinant ADAM17, EDANS/DABCYL FRET peptide cleavage; P78536;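 active = inhibition above the mean of compounds lying between control limits plus 3 SD, set per campaign, cut at about 8.5% in these data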;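 also: 0% = DMSO-only wells as the low control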
# Target sequence (P78536 215-824 limits assumed): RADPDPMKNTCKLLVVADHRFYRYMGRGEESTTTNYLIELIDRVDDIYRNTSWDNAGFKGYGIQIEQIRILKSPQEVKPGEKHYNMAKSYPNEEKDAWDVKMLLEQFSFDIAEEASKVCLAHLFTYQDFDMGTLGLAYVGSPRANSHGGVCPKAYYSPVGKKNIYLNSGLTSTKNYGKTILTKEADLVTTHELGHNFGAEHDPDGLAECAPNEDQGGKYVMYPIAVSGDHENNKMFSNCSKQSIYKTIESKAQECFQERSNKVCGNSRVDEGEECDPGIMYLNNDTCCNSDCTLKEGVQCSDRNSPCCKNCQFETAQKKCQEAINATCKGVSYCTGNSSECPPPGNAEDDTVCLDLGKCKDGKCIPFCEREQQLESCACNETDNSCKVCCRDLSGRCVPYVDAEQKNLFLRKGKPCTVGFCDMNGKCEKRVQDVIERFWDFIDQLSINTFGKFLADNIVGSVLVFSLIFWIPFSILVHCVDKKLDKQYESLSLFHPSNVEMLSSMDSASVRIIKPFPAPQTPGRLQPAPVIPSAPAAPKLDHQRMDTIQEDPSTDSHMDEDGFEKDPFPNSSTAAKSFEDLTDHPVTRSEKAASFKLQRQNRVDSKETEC
# ADAM10 inh: inhibitors of human ADAM10; recombinant ADAM10, EDANS/DABCYL FRET peptide cleavage, 3 h; inhibition, % at 7 µM; 370,000 tested, 0.62% active; AID 720582;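 active = inhibition above a per-campaign cutoff equal to the mean of compounds falling between control-based bounds plus 3 SD, cut at about 20% in these data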;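 also: 0% = DMSO wells while the 100% control is not disclosed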
# SENP1 inh: blocks the human SENP1 SUMO protease catalytic domain | recombinant SENP1 catalytic domain, CyPet-SUMO1-YPet FRET cleavage | inhibition, % at 10 µM | 360,000 tested, 0.21% active | AID 624204;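 active = inhibition at least 30% at 10 µM, raw YFP signal under a set limit, fluorescence ratio 0.5 to 1.5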;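 also: 0% = enzyme with DMSO and 100% = no enzyme wells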
#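 Compound: 10 µM single point, 0.5% DMSO; Test system: hSENP1 catalytic domain, recombinant; Timing: 50 min reaction at room temperature; Technique: FRET, CFP and YFP emission; Control set: no-enzyme wells low, DMSO-plus-enzyme wells high control.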
# FAS-TE inh: inhibitors of human fatty acid synthase thioesterase domain; P49327; recombinant FAS-TE, OMFH fluorogenic substrate, fluorescence endpoint; inhibition, % at 15 µM; 360,000 tested, 0.67% active; AID 602261;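 active = compounds whose normalised, plate-corrected inhibition of enzyme fluorescence in the single-dose primary screen is 50% or more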;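 also: 0% = DMSO with enzyme and 100% = substrate without enzyme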
# * = called active by the depositor; i = inactive; · = not tested or not shown.
SMILES,ADAM17 inh,ADAM10 inh,SENP1 inh,FAS-TE inh
Nc1nnnn1/N=C/c1cc(Cl)cc(Cl)c1OCc1ccc(Cl)cc1Cl,-3.3,-2.5,53.4*,-8.0
CC(C)C[C@@]12C(=O)N(c3cccc(F)c3)C(=O)N1[C@H](c1ccc(Cl)cc1)[C@@H]1C(=O)N(C3CCCCC3)C(=O)[C@@H]12,3.7,9.7,2.1,62.2*
Cc1ccc(NC(=O)c2cc(S(=O)(=O)NCCC3=CCCCC3)ccc2F)cc1F,10.3*,24.7*,2.7,43.8
CN(CCO)c1cccc2c1S(=O)(=O)N(Cc1cn(Cc3cccc(F)c3)nn1)Cc1ccccc1O2,-3.2,-12.6,·,·
COC(=O)C/C=C/[C@@H](C)[C@H](NC(=O)OCC(Cl)(Cl)Cl)c1ccc(-c2ccccc2)cc1,2.8,6.6,·,·
C=CCNc1cccc2c1S(=O)(=O)N[C@H](CC(C)C)CO2,-2.4,-5.7,·,·
C[C@@]12C(=O)N(c3cccc(F)c3)C(=O)N1[C@H](c1ccc(F)cc1)[C@@H]1C(=O)N(C3CCCCC3)C(=O)[C@@H]12,·,·,5.2,11.8
Cc1noc(C)c1NC(=O)N(C)C[C@H]1Oc2c(NC(=O)Nc3ccc4c(c3)OCO4)cccc2C(=O)N([C@H](C)CO)C[C@@H]1C,-1.8,-0.2,0.2,11.4
CCCCCCN1C=CC(=C2C(=O)c3ccccc3C2=O)C=C1,-4.0,-5.1,48.1*,-4.7
O=C1C=C(Nc2ccccc2O)c2ccccc2C1=O,-3.9,-10.6,30.3*,22.9
O=C1c2cc(Br)ccc2N(Cc2ccc(Br)cc2)S(=O)(=O)C1c1cc(Cl)c(Cl)cc1[N+](=O)[O-] (configuration not stated),·,·,1.0,81.8*
C=CCN1[C@@H](C)COc2cc(N3CCCC3)ccc2S1(=O)=O,0.5,4.2,·,·
O=C(O)CC(C(=O)O)N1C(=O)/C(=C/C=C/c2ccco2)SC1=S (configuration not stated),-6.3,-10.5,41.5*,-6.9
CCOC(=O)N1C(=O)C[C@](Sc2ccc(OC)cc2)(C(=O)N2CCN(c3ncccn3)CC2)[C@H]1c1ccc(OC)cc1,-3.3,-3.6,·,·
C[C@H](CO)N1C[C@H](C)[C@@H](CN(C)C(=O)Nc2ccc(C(F)(F)F)cc2)Oc2c(NC(=O)Nc3ccccc3)cccc2C1=O,3.5,10.0,-1.8,64.5*
C[C@@H]1/C=C/CC(=O)N2[C@H](CC(=O)N[C@@H]1c1ccccc1)C[C@@H](C)[C@H]2c1ccccc1,-0.5,-6.2,·,·
COc1ccc(C(=O)c2cc([N+](=O)[O-])ccc2N2CCOCC2)cc1,-2.2,3.7,0.2,23.0
Cc1ccc(O)c(C(C)c2c[nH]c3ccccc23)c1 (configuration not stated),2.1,4.8,·,·
COc1ccc(NC(=O)N(C)C[C@H]2Oc3c(NC(=O)Nc4ccc(C(F)(F)F)cc4)cccc3C(=O)N([C@H](C)CO)C[C@@H]2C)cc1,9.9*,19.1,0.3,61.7*
COc1ccc(/C=C2/CN(Cc3ccc(OC)cc3OC)C3=NC(c4ccc5ccccc5c4)CC(=O)N32)cc1 (configuration not stated),-7.7,-43.9,·,·
CCCCCCCCN1C(=O)[C@@H](CC(=O)NCc2ccc(OC)c(OC)c2)C[C@@]2(C(=O)OC)C1=C[C@H](COCc1ccccc1)O[C@@H]2C,5.4,12.7,·,·
CCC(=O)c1ccc(N2CCN(C(=O)c3cc([N+](=O)[O-])ccc3N3CCN(C)CC3)CC2)c(F)c1,0.8,6.4,3.2,69.6*
CCN(CC)Cc1cc(O)c(CN(CC)CC)cc1O,-11.4,-35.2,46.3*,-8.7
CS(=O)(=O)N[C@@H]1C[C@@H]2O[C@@H](CO)CC[C@@H]2O[C@@H]1CCc1ccc(-c2ccccc2F)cc1,3.3,4.8,·,·
CC1=C(C(=O)N(C)C)CC(CC(=O)NCCCCc2ccccc2)C(=O)N1Cc1ccc(F)cc1 (configuration not stated),-1.8,-6.7,1.8,1.4
SMILES,ADAM17 inh,ADAM10 inh,SENP1 inh,FAS-TE inh
Cc1ccc(C)c(NS(=O)(=O)c2cc(C(=O)NCCSC3CCCCC3)ccc2C)c1,15.5*,33.6*,0.1,24.2
CC(C)NC(=O)N[C@H]1C[C@@H]2O[C@@H](CO)CC[C@@H]2O[C@@H]1CCc1ccc(-c2ccccc2F)cc1,2.8,8.7,·,·
Cc1cccc([C@@H]2[C@@H]3C(=O)N(Cc4ccccc4)C(=O)[C@@H]3[C@]3(Cc4ccc(Cl)cc4)C(=O)N(c4ccc(Br)cc4)C(=O)N23)c1,3.1,14.3,-2.1,90.3*
CCOC(=O)c1cnc2ccc(Br)cc2c1NCCO,0.1,6.9,1.0,-2.3
COc1ccc(C2C(C(=O)N3CCC(C)CC3)CC(=O)N2c2ccc(OC)cc2)cc1 (configuration not stated),-0.4,2.1,·,·
CCOC(=O)COc1ccc(/C=C/[N+](=O)[O-])c(OCC(=O)OCC)c1,9.1*,9.3,-1.9,-6.2
O=C(c1ccccc1)c1ccc(O)cc1O,-1.9,-1.4,53.6*,-82.4
Oc1[nH]c2ccccc2c1N=Nc1nc2ccccc2s1,0.2,7.5,41.0*,-4.5
Cc1ccc(CNC(=S)Nc2ccc(C)c([N+](=O)[O-])c2)cc1,4.7,5.3,0.9,32.4
O=C(Nc1cccc(Cl)c1)Nc1cc(S(=O)(=O)N2CCCCC2)ccc1Cl,9.9*,21.6*,1.5,26.4
Cc1ccc(NC(=S)Nc2cc(-c3ccccc3)[nH]n2)cc1Cl,3.6,15.6,-0.9,3.8
C[C@H](CO)N1C[C@H](C)[C@@H](CN(C)C(=O)Nc2ccc(C(F)(F)F)cc2)Oc2c(NC(=O)Nc3ccc4c(c3)OCO4)cccc2C1=O,2.1,11.6,0.6,75.4*
CCCC(=O)N1CCC[C@]2(CC[C@H](CCC#N)O2)C1,0.6,-4.2,·,·
Cc1ccc2[nH]c(O)c(N=Nc3nc4ccccc4s3)c2c1,-2.1,-1.7,35.5*,4.6
COc1ccc(-c2csc(NC(=O)C3CCCCN3S(=O)(=O)c3ccccc3)n2)cc1 (configuration not stated),10.2*,14.5,-0.1,24.4
CCC(=O)Nc1c2c(nn1-c1ccc(OC)cc1)CS(=O)C2 (configuration not stated),-2.8,-14.2,-0.2,-0.6
NC(=Nc1cccc(F)c1)NC(=O)OCc1ccccc1,-0.7,-1.3,·,·
Oc1c(C(Nc2cccc(C(F)(F)F)c2)c2ccncc2)ccc2cccnc12 (configuration not stated),45.1*,12.3,0.8,13.8
Cc1ccc(S(=O)(=O)N2CCCCC2)cc1NC(=O)c1ccc2ccccc2n1,-2.6,-8.8,0.0,-9.0
